Columns and labels:
[1] = Tmax in Sprague-Dawley rat at 50 mg/kg, po; type: ADME, organism-based; design: dose 50 mg/kg, route oral; details: in vivo
[2] = Cmax in Sprague-Dawley rat at 50 mg/kg, po; type: ADME, organism-based; design: dose 50 mg/kg, route oral; details: in vivo
[3] = Oral bioavailability in Sprague-Dawley rat at 50 mg/kg; type: ADME, organism-based; details: in vivo
[4] = Tmax in beagle dog at 10 mg/kg, po; type: ADME, organism-based, Canis lupus familiaris; design: dose 10 mg/kg, route oral; details: in vivo
[5] = target: Voltage-gated inwardly rectifying potassium channel KCNH2 (Homo sapiens, UniProt Q12809); experiment: Inhibition of human ERG channel transfected in HEK293 cells assessed as K+ current at up to 10 uM by patch clamp assay; type: cell-based
[6] = Permeability from apical to basolateral side in human Caco cells; type: ADME, cell-based; details: Caco-2, read-out: permeability
Histamine H4 receptor [7] = target: Histamine H4 receptor (Homo sapiens, UniProt Q9H3N8); experiment: Agonist activity at human H4 receptor
Mus musculus = experiment: Antiinflammatory activity against po dosed collagen-induced arthritis mouse model assessed as inhibition of clinical score; type: functional, organism-based
Outline: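 Mouse collagen-induced arthritis model. Compound was given orally in 20% hydroxypropyl-β-cyclodextran, with eight mice per group.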

[8] = Cmax in beagle dog at 10 mg/kg, po; type: ADME, organism-based, Canis lupus familiaris; design: dose 10 mg/kg, route oral; details: in vivo
[9] = Half life in human microsomes; type: ADME, Microsome
[10] = Half life in Balb/c mouse at 20 mg/kg, po; type: ADME, organism-based; design: dose 20 mg/kg, route oral; details: in vivo
[11] = Binding affinity to monkey histamine H4 receptor; design: species or system Macaca mulatta
[12] = Half life in rat microsomes; type: ADME, Microsome
[13] = AUC in Balb/c mouse at 20 mg/kg, po; type: ADME, organism-based; design: dose 20 mg/kg, route oral; details: plasma
Histamine H4 receptor [14] = target: T1, Histamine H4 receptor (Rattus norvegicus, UniProt Q91ZY1); experiment: Displacement of [3H]histamine from rat histamine H4 receptor expressed in SK-N-MC cells after 45 mins by competition binding analysis; type: cell-based
Outline: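 Transfected cells expressing the H4 receptor, competition against [3H]histamine. Ki is the geometric mean of at least three independent determinations (each in triplicate), calculated by the Cheng–Prusoff equation.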

Cytochrome P450 1A2 = target: T2, Cytochrome P450 1A2 (Homo sapiens, UniProt P05177); experiment: Inhibition of CYP1A2 (unknown origin) at 50 to 100 uM; type: ADME
T2 sequence (P05177 whole entry): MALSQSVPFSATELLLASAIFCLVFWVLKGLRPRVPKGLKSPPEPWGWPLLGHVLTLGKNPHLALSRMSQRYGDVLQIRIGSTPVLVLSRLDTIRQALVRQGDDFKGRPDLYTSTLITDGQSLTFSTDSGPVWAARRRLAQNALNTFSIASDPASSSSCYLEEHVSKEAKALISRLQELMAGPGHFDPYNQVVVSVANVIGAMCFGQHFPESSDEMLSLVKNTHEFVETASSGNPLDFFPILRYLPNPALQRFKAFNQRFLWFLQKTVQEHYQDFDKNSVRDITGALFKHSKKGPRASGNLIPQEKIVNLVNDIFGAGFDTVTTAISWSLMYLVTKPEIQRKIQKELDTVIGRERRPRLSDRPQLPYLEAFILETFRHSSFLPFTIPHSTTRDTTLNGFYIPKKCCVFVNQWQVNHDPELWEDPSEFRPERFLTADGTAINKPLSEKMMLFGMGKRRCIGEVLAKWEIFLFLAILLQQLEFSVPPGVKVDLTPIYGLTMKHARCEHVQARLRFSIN

[15] = Half life in rat at 10 mg/kg, po; type: ADME, organism-based; design: dose 10 mg/kg, route oral; details: in vivo
[16] = AUC in Sprague-Dawley rat at 10 mg/kg, po; type: ADME, organism-based; design: dose 10 mg/kg, route oral; details: plasma
[17] = AUC in Sprague-Dawley rat at 2 mg/kg, iv; type: ADME, organism-based; design: dose 2 mg/kg, route intravenous; details: plasma
[18] = Half life in rat liver microsomes; type: ADME
[19] = Cmax in Balb/c mouse at 5 mg/kg, po; type: ADME, organism-based; design: dose 5 mg/kg, route oral; details: in vivo
[20] = Half life in mouse liver at 5 mg/kg, po administered as single dose by LC-MS/MS analysis; type: ADME, organism-based; design: dose 5 mg/kg, route oral
Outline: (§1)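 Mice received one oral dose of 5 mg/kg. Brain, liver and kidneys were surgically removed from three mice per time point for up to 96 h after dosing. Tissue drug levels were measured by LC–MS/MS with a lower limit of quantitation of 1 ng/g. Tmax and t1/2 are reported as means.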

[21] = Tmax in Sprague-Dawley rat at 10 mg/kg, po; type: ADME, organism-based; design: dose 10 mg/kg, route oral; details: in vivo
Cytochrome P450 3A4 = Cytochrome P450 3A4 (Homo sapiens, UniProt P08684); experiment: Inhibition of CYP3A4 (unknown origin) at 50 to 100 uM; type: ADME
Histamine H4 receptor [22] = target: T1, Histamine H4 receptor; experiment: Antagonist activity at rat histamine H4 receptor expressed in SK-N-MC cells assessed as reduction of histamine-induced inhibition of cAMP-mediated beta-galactosidase reporter gene activity treated 10 mins prior to histamine challenge by microplate reader analysis; type: functional, cell-based; details: read-out: pA2 (converted)
[23] = Tmax in Sprague-Dawley rat at 200 mg/kg, po; type: ADME, organism-based; design: dose 200 mg/kg, route oral; details: in vivo
[24] = Fraction unbound in rat plasma; type: ADME, cell-free
[25] = Oral bioavailability in Balb/c mouse at 5 mg/kg; type: ADME, organism-based; details: in vivo
[26] = Oral bioavailability in Sprague-Dawley rat at 200 mg/kg; type: ADME, organism-based; details: in vivo
[27] = Cmax in rat at 10 mg/kg, po; type: ADME, organism-based; design: dose 10 mg/kg, route oral; details: in vivo
[28] = Clearance in rat at 2 mg/kg, iv; type: ADME, organism-based; design: dose 2 mg/kg, route intravenous; details: in vivo
[29] = AUC in beagle dog at 10 mg/kg, po; type: ADME, organism-based, Canis lupus familiaris; design: dose 10 mg/kg, route oral; details: plasma
[30] = AUC in Sprague-Dawley rat at 200 mg/kg, po; type: ADME, organism-based; design: dose 200 mg/kg, route oral; details: plasma
[31] = Clearance in Balb/c mouse at 2 mg/kg, iv; type: ADME, organism-based; design: dose 2 mg/kg, route intravenous; details: in vivo
[32] = Toxicity in rabbit purkinje fibers; type: tissue-based, Oryctolagus cuniculus, Purkinje fiber; details: ex_vivo
[33] = Half life in Sprague-Dawley rat at 10 mg/kg, po; type: ADME, organism-based; design: dose 10 mg/kg, route oral; details: in vivo
[34] = Cmax in Sprague-Dawley rat at 200 mg/kg, po; type: ADME, organism-based; design: dose 200 mg/kg, route oral; details: in vivo
[35] = Fraction unbound in mouse plasma; type: ADME, cell-free
[36] = Ratio of drug level in kidney to plasma in mouse at 5 mg/kg, po administered as single dose […] by LC-MS/MS analysis; type: ADME, organism-based; design: dose 5 mg/kg, route oral
[37] = Cmax in Sprague-Dawley rat at 10 mg/kg, po; type: ADME, organism-based; design: dose 10 mg/kg, route oral; details: in vivo
[38] = Oral bioavailability in Sprague-Dawley rat at 10 mg/kg; type: ADME, organism-based; details: in vivo
[39] = Half life in Sprague-Dawley rat at 200 mg/kg, po; type: ADME, organism-based; design: dose 200 mg/kg, route oral; details: in vivo
[40] = AUC in Balb/c mouse at 5 mg/kg, po; type: ADME, organism-based; design: dose 5 mg/kg, route oral; details: plasma
[41] = Oral bioavailability in beagle dog at 10 mg/kg; type: ADME, organism-based, Canis lupus familiaris; details: in vivo
Cytochrome P450 2C9 = Cytochrome P450 2C9 (Homo sapiens, UniProt P11712); experiment: Inhibition of CYP2C9 (unknown origin) at 50 to 100 uM; type: ADME
[42] = Volume of distribution at steady state in Balb/c mouse at 2 mg/kg, iv; type: ADME, organism-based; design: dose 2 mg/kg, route intravenous; details: in vivo, read-out: Vdss
[43] = Initial plasma concentration in beagle dog at 2 mg/kg, iv; type: ADME, organism-based, Canis lupus familiaris; design: dose 2 mg/kg, route intravenous
[44] = Half life in Sprague-Dawley rat at 2 mg/kg, iv; type: ADME, organism-based; design: dose 2 mg/kg, route intravenous; details: Sprague-Dawley, in vivo
[45] = Cmax in Sprague-Dawley rat at 500 mg/kg, po; type: ADME, organism-based; design: dose 500 mg/kg, route oral; details: in vivo
[46] = Tmax in mouse liver at 5 mg/kg, po administered as single dose by LC-MS/MS analysis; type: ADME, organism-based; design: dose 5 mg/kg, route oral; outline: as §1

T1 sequence (Q91ZY1 whole entry): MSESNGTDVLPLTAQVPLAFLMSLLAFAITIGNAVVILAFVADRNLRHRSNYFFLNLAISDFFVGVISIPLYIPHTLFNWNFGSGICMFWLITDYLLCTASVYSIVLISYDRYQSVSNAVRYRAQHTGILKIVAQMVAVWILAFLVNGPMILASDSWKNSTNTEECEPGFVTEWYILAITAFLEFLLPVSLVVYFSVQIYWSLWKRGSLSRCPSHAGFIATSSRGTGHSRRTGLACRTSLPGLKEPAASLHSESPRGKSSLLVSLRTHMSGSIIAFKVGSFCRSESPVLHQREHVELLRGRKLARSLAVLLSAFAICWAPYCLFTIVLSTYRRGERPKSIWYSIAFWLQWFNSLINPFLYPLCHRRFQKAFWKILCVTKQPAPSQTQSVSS
Chain of Cytochrome P450 2C9 (P11712 whole entry): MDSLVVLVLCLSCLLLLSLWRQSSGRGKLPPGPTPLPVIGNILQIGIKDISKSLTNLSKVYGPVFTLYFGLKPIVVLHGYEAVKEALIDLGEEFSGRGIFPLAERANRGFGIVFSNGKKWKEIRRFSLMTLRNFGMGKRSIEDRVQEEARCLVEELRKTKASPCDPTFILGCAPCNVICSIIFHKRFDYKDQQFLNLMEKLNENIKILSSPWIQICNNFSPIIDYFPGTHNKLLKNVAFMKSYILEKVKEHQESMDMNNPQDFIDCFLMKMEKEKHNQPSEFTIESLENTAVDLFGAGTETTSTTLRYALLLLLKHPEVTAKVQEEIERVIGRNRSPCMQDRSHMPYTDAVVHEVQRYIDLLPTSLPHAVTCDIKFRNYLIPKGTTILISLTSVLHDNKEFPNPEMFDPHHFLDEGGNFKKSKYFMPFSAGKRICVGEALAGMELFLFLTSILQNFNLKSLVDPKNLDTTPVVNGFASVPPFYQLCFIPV
Chain of Cytochrome P450 3A4 (P08684 whole entry): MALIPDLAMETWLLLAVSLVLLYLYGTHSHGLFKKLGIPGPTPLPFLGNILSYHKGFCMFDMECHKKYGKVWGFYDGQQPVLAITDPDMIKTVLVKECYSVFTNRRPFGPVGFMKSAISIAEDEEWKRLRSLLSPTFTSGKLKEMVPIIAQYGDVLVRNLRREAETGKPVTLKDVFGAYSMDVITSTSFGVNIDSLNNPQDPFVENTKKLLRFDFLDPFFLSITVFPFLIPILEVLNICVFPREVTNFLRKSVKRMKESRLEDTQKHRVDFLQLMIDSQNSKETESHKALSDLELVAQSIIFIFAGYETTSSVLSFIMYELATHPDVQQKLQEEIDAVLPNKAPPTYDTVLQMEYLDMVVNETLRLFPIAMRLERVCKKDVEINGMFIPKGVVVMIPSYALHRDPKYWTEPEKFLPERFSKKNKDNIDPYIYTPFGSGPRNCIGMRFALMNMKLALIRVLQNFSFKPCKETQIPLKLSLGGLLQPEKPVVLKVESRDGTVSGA
Chain of Histamine H4 receptor (Homo sapiens, UniProt Q9H3N8) (Q9H3N8 whole entry): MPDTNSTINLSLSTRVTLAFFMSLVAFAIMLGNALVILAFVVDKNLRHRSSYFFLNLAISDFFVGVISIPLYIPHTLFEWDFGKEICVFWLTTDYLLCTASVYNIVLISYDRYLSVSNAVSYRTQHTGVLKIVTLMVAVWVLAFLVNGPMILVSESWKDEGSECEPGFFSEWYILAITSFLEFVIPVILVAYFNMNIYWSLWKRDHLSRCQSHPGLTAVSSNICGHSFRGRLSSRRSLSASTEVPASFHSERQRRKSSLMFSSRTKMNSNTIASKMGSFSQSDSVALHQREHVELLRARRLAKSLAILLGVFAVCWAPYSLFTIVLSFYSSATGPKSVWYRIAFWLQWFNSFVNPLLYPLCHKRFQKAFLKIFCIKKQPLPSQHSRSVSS
Chain of Voltage-gated inwardly rectifying potassium channel KCNH2 (Q12809 whole entry): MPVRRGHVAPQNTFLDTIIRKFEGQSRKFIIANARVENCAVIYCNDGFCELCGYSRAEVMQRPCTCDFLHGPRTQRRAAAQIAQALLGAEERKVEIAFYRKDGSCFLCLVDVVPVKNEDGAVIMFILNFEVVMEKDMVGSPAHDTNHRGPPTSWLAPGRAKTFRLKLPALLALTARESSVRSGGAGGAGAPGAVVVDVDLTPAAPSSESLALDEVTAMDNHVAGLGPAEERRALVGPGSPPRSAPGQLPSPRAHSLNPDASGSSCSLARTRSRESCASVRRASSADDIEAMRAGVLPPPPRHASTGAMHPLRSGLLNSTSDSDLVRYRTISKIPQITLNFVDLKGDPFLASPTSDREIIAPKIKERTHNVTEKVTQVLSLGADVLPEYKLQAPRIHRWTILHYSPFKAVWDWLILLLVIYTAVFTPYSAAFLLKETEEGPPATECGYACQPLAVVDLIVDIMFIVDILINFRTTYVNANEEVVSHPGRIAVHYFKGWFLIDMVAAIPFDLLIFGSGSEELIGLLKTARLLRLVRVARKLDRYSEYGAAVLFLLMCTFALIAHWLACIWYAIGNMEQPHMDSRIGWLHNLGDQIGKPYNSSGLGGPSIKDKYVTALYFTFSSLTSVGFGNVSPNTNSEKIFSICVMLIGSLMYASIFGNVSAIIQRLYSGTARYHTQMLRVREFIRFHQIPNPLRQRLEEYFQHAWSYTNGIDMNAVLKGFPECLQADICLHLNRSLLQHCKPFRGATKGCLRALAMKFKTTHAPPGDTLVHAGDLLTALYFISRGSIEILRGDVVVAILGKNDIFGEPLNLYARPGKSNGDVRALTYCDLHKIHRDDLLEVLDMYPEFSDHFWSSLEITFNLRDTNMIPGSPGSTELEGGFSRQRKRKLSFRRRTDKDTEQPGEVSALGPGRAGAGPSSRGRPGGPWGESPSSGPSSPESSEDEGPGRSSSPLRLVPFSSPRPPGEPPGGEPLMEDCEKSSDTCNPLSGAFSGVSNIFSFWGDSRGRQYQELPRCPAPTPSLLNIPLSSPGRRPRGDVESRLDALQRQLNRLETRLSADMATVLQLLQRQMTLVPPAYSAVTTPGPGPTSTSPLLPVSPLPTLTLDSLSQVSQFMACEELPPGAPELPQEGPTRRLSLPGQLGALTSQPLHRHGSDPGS

Compound: CC(C)c1cc(N2CC[C@@H](N)C2)nc(N)n1 [JNJ-39758979]
- Tmax [1]: 2 h
- Cmax [2]: 1250 nM
- bioavailability [3]: 38%
- Tmax [4]: 0.8 h
- inhibition (INH) [5]: Not Active
- Papp A→B [6]: 23 ×10⁻⁶ cm/s
- EC50 (Histamine H4 receptor [7]): > 10000 nM
- inhibition (Mus musculus): Dose-dependent effect
- Cmax [8]: 3900 nM
- half-life [9]: > 3 h
- half-life [10]: 4.7 h
- Ki [11]: 25 nM
- half-life [12]: 1.02 h
- AUC [13]: 24.6 µM·h
- Ki (Histamine H4 receptor [14]): 188 nM
- inhibition (INH) (Cytochrome P450 1A2): Not Active
- half-life [15]: 7.5 h
- AUC [16]: 2.43 µM·h
- AUC [17]: 1.4 µM·h
- half-life [18]: > 2 h
- Cmax [19]: 790 nM
- half-life [20]: 22.3 h
- Tmax [21]: 2 h
- inhibition (INH) (Cytochrome P450 3A4): Not Active
- Kb (Histamine H4 receptor [22]): 63.1 nM
- Tmax [23]: 8 h
- fraction unbound [24]: 0.83
- bioavailability [25]: 84%
- bioavailability [26]: 51%
- Cmax [27]: 300 nM
- clearance [28]: 36.7 mL/min/kg
- AUC [29]: 31.6 µM·h
- AUC [30]: 71.2 µM·h
- clearance [31]: 40 mL/min/kg
- Activity [32]: Non-toxic
- half-life [33]: 5.7 h
- Cmax [34]: 4910 nM
- fraction unbound [35]: 0.76
- Kp [36]: 23.2
- Cmax [37]: 260 nM
- bioavailability [38]: 35%
- half-life [39]: 6.16 h
- AUC [40]: 9.69 µM·h
- bioavailability [41]: 95%
- inhibition (INH) (Cytochrome P450 2C9): Not Active
- Vd [42]: 31 L/kg
- C0 [43]: 4220 nM
- half-life [44]: 2.1 h
- Cmax [45]: 7070 nM
- Tmax [46]: 2 h
